Key:
[1] = QAC levels in human blood; format: in vivo; details: human serum, n = 111; for Median concentration: non-detects = 1/2 MDL
[2] = Hepatic clearance in vitro-in vivo extrapolation; design: species or system human; details: IVIVE
Summary of the method: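 Human liver microsomes (1 mg/mL) in 50 mM phosphate pH 7.4 with 3 mM MgCl2, 0.5 uM substrate, 0.5% DMSO, NADPH-generating system, 37 °C, triplicate, stopped at 0–3 h; depletion fitted mono-exponentially for CLin vitro. Unbound fraction from NSB-corrected serum ultrafiltration and 60-min blood/serum ratio. Scaled by 34 mg microsomal protein/g liver, hepatic blood flow 42.6 mL/h/g liver.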

## CCCCCCCC[N+](C)(C)Cc1ccccc1 [C8-BAC]
[1]; before COVID-19 (2019)
  Maximum concentration: 0.196 ng/mL
  Minimum concentration: <MDL
  Median concentration: <MDL
[1]; during COVID-19 (2020)
  Maximum concentration: 0.433 ng/mL
  Minimum concentration: <MDL
  Median concentration: 0.055 ng/mL

## CCCCCCCC[N+](C)(C)CCCCCCCC [C8-DDAC]
[1]; before COVID-19 (2019)
  Maximum concentration: 0.447 ng/mL
  Minimum concentration: <MDL
  Median concentration: <MDL
[1]; during COVID-19 (2020)
  Maximum concentration: 0.219 ng/mL
  Minimum concentration: <MDL
  Median concentration: <MDL

## CCCCCCCCCC[N+](C)(C)Cc1ccccc1 [C10-BAC]
[1]; before COVID-19 (2019)
  Maximum concentration: 0.166 ng/mL
  Minimum concentration: <MDL
  Median concentration: <MDL
[1]; during COVID-19 (2020)
  Maximum concentration: 1.45 ng/mL
  Minimum concentration: <MDL
  Median concentration: <MDL

## CCCCCCCCCC[N+](C)(C)CCCCCCCCCC [C10-DDAC]
[1]; before COVID-19 (2019)
  Maximum concentration: 0.206 ng/mL
  Minimum concentration: <MDL
  Median concentration: <MDL
[1]; during COVID-19 (2020)
  Maximum concentration: 0.620 ng/mL
  Minimum concentration: <MDL
  Median concentration: 0.089 ng/mL

## CCCCCCCCCCCC[N+](C)(C)C [C12-ATMAC]
[2]
  Fold lower CLinvivo than C14- and C16-ATMACs: 2-4 times
[1]; before COVID-19 (2019)
  Maximum concentration: 8.55 ng/mL
  Minimum concentration: <MDL
  Median concentration: 0.981 ng/mL
[1]; during COVID-19 (2020)
  Maximum concentration: 6.84 ng/mL
  Minimum concentration: <MDL
  Median concentration: 0.612 ng/mL

## CCCCCCCCCCCC[N+](C)(C)Cc1ccccc1 [C12-BAC]
[1]; before COVID-19 (2019)
  Maximum concentration: 1.40 ng/mL
  Minimum concentration: <MDL
  Median concentration: 0.289 ng/mL
[1]; during COVID-19 (2020)
  Maximum concentration: 22.1 ng/mL
  Minimum concentration: <MDL
  Median concentration: 0.634 ng/mL

## CCCCCCCCCCCCCC[N+](C)(C)C [C14-ATMAC]
[1]; before COVID-19 (2019)
  Maximum concentration: 1.86 ng/mL
  Minimum concentration: <MDL
  Median concentration: 0.667 ng/mL
[1]; during COVID-19 (2020)
  Maximum concentration: 3.75 ng/mL
  Minimum concentration: <MDL
  Median concentration: 0.929 ng/mL

## CCCCCCCCCCCCCC[N+](C)(C)Cc1ccccc1 [C14-BAC]
[1]; before COVID-19 (2019)
  Maximum concentration: 2.36 ng/mL
  Minimum concentration: <MDL
  Median concentration: 0.490 ng/mL
[1]; during COVID-19 (2020)
  Maximum concentration: 40.1 ng/mL
  Minimum concentration: <MDL
  Median concentration: 1.14 ng/mL

## CCCCCCCCCCCCCC[N+](C)(C)CCCCCCCCCCCCCC [C14-DDAC]
[1]; before COVID-19 (2019)
  Maximum concentration: 0.522 ng/mL
  Minimum concentration: <MDL
  Median concentration: <MDL
[1]; during COVID-19 (2020)
  Maximum concentration: 0.795 ng/mL
  Minimum concentration: <MDL
  Median concentration: <MDL

## CCCCCCCCCCCCCCCC[N+](C)(C)C [C16-ATMAC]
[1]; before COVID-19 (2019)
  Maximum concentration: 5.65 ng/mL
  Minimum concentration: <MDL
  Median concentration: <MDL
[1]; during COVID-19 (2020)
  Maximum concentration: 3.53 ng/mL
  Minimum concentration: <MDL
  Median concentration: 0.966 ng/mL

## CCCCCCCCCCCCCCCC[N+](C)(C)Cc1ccccc1 [C16-BAC]
[1]; before COVID-19 (2019)
  Maximum concentration: 0.800 ng/mL
  Minimum concentration: <MDL
  Median concentration: 0.080 ng/mL
[1]; during COVID-19 (2020)
  Maximum concentration: 16.4 ng/mL
  Minimum concentration: <MDL
  Median concentration: 0.346 ng/mL

## CCCCCCCCCCCCCCCC[N+](C)(C)CCCCCCCCCCCCCCCC [C16-DDAC]
[1]; before COVID-19 (2019)
  Maximum concentration: 0.142 ng/mL
  Minimum concentration: <MDL
  Median concentration: <MDL
[1]; during COVID-19 (2020)
  Maximum concentration: 0.576 ng/mL
  Minimum concentration: <MDL
  Median concentration: <MDL

## CCCCCCCCCCCCCCCCCC[N+](C)(C)C [C18-ATMAC]
[1]; before COVID-19 (2019)
  Maximum concentration: 0.171 ng/mL
  Minimum concentration: <MDL
  Median concentration: <MDL
[1]; during COVID-19 (2020)
  Maximum concentration: 3.62 ng/mL
  Minimum concentration: <MDL
  Median concentration: <MDL

## CCCCCCCCCCCCCCCCCC[N+](C)(C)Cc1ccccc1 [C18-BAC]
[1]; before COVID-19 (2019)
  Maximum concentration: 2.14 ng/mL
  Minimum concentration: <MDL
  Median concentration: <MDL
[1]; during COVID-19 (2020)
  Maximum concentration: 1.41 ng/mL
  Minimum concentration: <MDL
  Median concentration: 0.180 ng/mL

## CCCCCCCCCCCCCCCCCC[N+](C)(C)CCCCCCCCCCCCCCCCCC [C18-DDAC]
[1]; before COVID-19 (2019)
  Maximum concentration: 5.77 ng/mL
  Minimum concentration: <MDL
  Median concentration: <MDL
[1]; during COVID-19 (2020)
  Maximum concentration: 5.35 ng/mL
  Minimum concentration: <MDL
  Median concentration: <MDL
